Measurements collected from several papers.
Each line is one published result; the experiments were not run side by side.
Target: Vascular endothelial growth factor receptor 2 (KDR, Homo sapiens, UniProt P35968)

Structure (SMILES) | effect on | action | technique | concentration | measurement | result
COc1ccc(NC(=O)c2c(Nc3ccccc3)sc(C(=O)NN=Cc3ccc(Cl)cc3)c2NC(C)=O)cc1 | enzyme activity | inhibitor | – | 100 µM | remaining activity | 60.6%
O=C1NC(=O)c2cc(Nc3ccc(F)cc3)c(Nc3ccc(F)cc3)cc21 | cell-free assay | – | – | 0.5 µM | remaining signal | 97.9%
CCCS(=O)(=O)Nc1ccc(F)c(C(=O)c2c[nH]c3ncc(-c4ccc(Cl)cc4)cc23)c1F | enzyme activity | inhibitor | – | 1 µM | inhibition | < 20%
COc1cc2nccc(Oc3ccc(NC(=O)c4c5n(n(-c6ccc(F)cc6)c4=O)CCCC5)cc3)c2cc1OC | enzyme activity | inhibitor | – | 0.1 µM | inhibition | 22%
COc1ccc(C=NNC(=O)c2sc(Nc3ccccc3)c(C(=O)Nc3ccc(OC)cc3)c2NC(C)=O)cc1 | enzyme activity | inhibitor | – | 100 µM | remaining activity | 35.1%
O=C(O)c1cc(-c2ccc(C3CCNCC3)cc2)c2ccc(-c3ccc(C(F)(F)F)cc3)cc2c1 | cell-free assay | – | competition with immobilised ligand | 1 µM | remaining binding | 100%
COc1ccc(-c2cnc3c(-c4ccsc4)cnn3c2)cc1 | cell-free assay | – | – | 0.5 µM | remaining signal | 79.8%
CN(C)c1ncnc(-c2ccc3nc(Nc4cc(CN5CCN(C(=O)CC(F)(F)F)CC5)ccn4)[nH]c3c2)c1Cl | cell-free assay | – | competition with immobilised ligand | 1 µM | remaining binding | 74%
COc1ccc(NC(=O)c2c(Nc3ccccc3)sc(C#N)c2NC(=O)CNc2ccc(Br)cc2)cc1 | enzyme activity | inhibitor | – | 0.1 µM | remaining activity | 66.2%
COc1cc(-c2cn(C3CCc4ccccc4N(CC(F)(F)F)C3=O)nn2)ccc1-n1ccc(C)n1 (stereo not drawn) | cell-free assay | – | competition with immobilised ligand | 1 µM | remaining binding | 79%
COc1ccc(COc2ccc(Cc3cnc(N)nc3N)cc2OC)cc1 | cell-free assay | – | – | 0.5 µM | remaining signal | 109%
CNC(=O)c1c(C)oc2cc(Oc3ncnc4cc(OC)c(OC)cc34)ccc12 | enzyme activity | inhibitor | – | 0.1 µM | inhibition | 89.9%
COc1ccc(NC(=O)c2c(Nc3ccccc3)sc(C(=O)NN=Cc3cc(OC)c(OC)c(OC)c3)c2NC(C)=O)cc1 | enzyme activity | inhibitor | – | 1 µM | remaining activity | 82.1%
Cc1ccc(C(=O)Nc2ccc(CN3CCN(C)CC3)c(C(F)(F)F)c2)cc1C#Cc1cnc2cccnn12 | cell-free assay | – | – | 23.5 nM | remaining signal | 15%
COc1ccc(NC(=O)c2c(Nc3ccccc3)sc(C(=O)NN=Cc3ccc(OC)c(O)c3)c2NC(C)=O)cc1 | enzyme activity | inhibitor | – | 1 µM | remaining activity | 63.2%
CCCCN(CCCC)C(=O)CN1C[C@H](c2cc(OC)c3c(c2)OCO3)[C@@H](C(=O)O)[C@@H]1CC(C)(C)CCC | cell-free assay | – | competition with immobilised ligand | 1 µM | remaining binding | 88.7%
COc1ccc(NC(=O)c2c(Nc3ccccc3)sc(C#N)c2NC(=O)CNc2ccc(Cl)cc2)cc1 | enzyme activity | inhibitor | – | 10 µM | remaining activity | 29.6%
Cc1ccc(NC(=O)c2ccc(C)c(C(F)(F)F)c2)cc1C#Cc1nn(C2CCC(O)CC2)c2ncnc(N)c12 (stereo not drawn) | cell-free assay | – | – | 10 µM | remaining signal | 2%
